Data: ChEMBL document CHEMBL5058577, “EUbOPEN Chemogenomics Library 2 (Multiplex)” (2022)

Test system: U2OS
Experiment: Multiplex assay against U2OS
Type: toxicity, cell-based
Settings: human
In short: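 Imaging took place on a CQ1 microscope at 37°C and 5% CO2 once compound had been added to live cells stained at seeding with Hoechst33342, BioTracker Green Microtubule Cytoskeleton Dye, MitoTracker Red and Annexin V Alexa Fluor 680. CellPathfinder machine-learning gating classed cells as Hoechst high-intensity objects or normal cells, classed normal cells as having healthy, pyknosed or fragmented nuclei, and classed pyknosed cells as mitotic or apoptotic. Tubulin, mitochondrial-mass and membrane-permeability phenotypes are per cents of the healthy-nucleus cells.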

[1] = 12 h, 1 µM, compound concentration 1 uM, replicate 1
[2] = 12 h, 1 µM, compound concentration 1 uM, replicate 2
[3] = 12 h, 10 µM, compound concentration 10 uM, replicate 1
[4] = 12 h, 10 µM, compound concentration 10 uM, replicate 2
[5] = 24 h, 1 µM, compound concentration 1 uM, replicate 1
[6] = 24 h, 1 µM, compound concentration 1 uM, replicate 2
[7] = 24 h, 10 µM, compound concentration 10 uM, replicate 1
[8] = 24 h, 10 µM, compound concentration 10 uM, replicate 2
[9] = 48 h, 1 µM, compound concentration 1 uM, replicate 1
[10] = 48 h, 1 µM, compound concentration 1 uM, replicate 2
[11] = 48 h, 10 µM, compound concentration 10 uM, replicate 1
[12] = 48 h, 10 µM, compound concentration 10 uM, replicate 2

## CC(=O)NCCc1c(Cc2ccccc2)[nH]c2ccccc12 [LUZINDOLE]
[1]
  Population Apoptotic (%): 72%
  Population Fragmented Nuclei (%): 25%
  Population Healthy Nuclei (%): 65%
  Population Hoechst High Intensity Objects (%): 3%
  Population Membrane Permeable-Phenotype (%): 3%
  Population Mitochondria Different-Phenotype (%): 4%
  Population Mitotic Cells (%): 27%
  Population Normal (%): 96%
  Population Pyknosed Nuclei (%): 9%
  Population Tubulin-Different-Phenotype (%): 1%
  Total Cell Count: 233
[2]
  Population Apoptotic (%): 100%
  Population Fragmented Nuclei (%): 19%
  Population Healthy Nuclei (%): 77%
  Population Hoechst High Intensity Objects (%): 2%
  Population Membrane Permeable-Phenotype (%): 6%
  Population Mitochondria Different-Phenotype (%): 2%
  Population Mitotic Cells (%): 0%
  Population Normal (%): 97%
  Population Pyknosed Nuclei (%): 3%
  Population Tubulin-Different-Phenotype (%): 2%
  Total Cell Count: 134
[3]
  Population Apoptotic (%): 81%
  Population Fragmented Nuclei (%): 26%
  Population Healthy Nuclei (%): 65%
  Population Hoechst High Intensity Objects (%): 2%
  Population Membrane Permeable-Phenotype (%): 8%
  Population Mitochondria Different-Phenotype (%): 3%
  Population Mitotic Cells (%): 18%
  Population Normal (%): 97%
  Population Pyknosed Nuclei (%): 7%
  Population Tubulin-Different-Phenotype (%): 4%
  Total Cell Count: 291
[4]
  Population Apoptotic (%): 76%
  Population Fragmented Nuclei (%): 13%
  Population Healthy Nuclei (%): 78%
  Population Hoechst High Intensity Objects (%): 1%
  Population Membrane Permeable-Phenotype (%): 5%
  Population Mitochondria Different-Phenotype (%): 2%
  Population Mitotic Cells (%): 23%
  Population Normal (%): 98%
  Population Tubulin-Different-Phenotype (%): 3%
  Total Cell Count: 179
[5]
  Population Apoptotic (%): 90%
  Population Fragmented Nuclei (%): 19%
  Population Healthy Nuclei (%): 68%
  Population Hoechst High Intensity Objects (%): 4%
  Population Membrane Permeable-Phenotype (%): 2%
  Population Mitochondria Different-Phenotype (%): 3%
  Population Mitotic Cells (%): 10%
  Population Normal (%): 95%
  Population Pyknosed Nuclei (%): 12%
  Population Tubulin-Different-Phenotype (%): 3%
  Total Cell Count: 260
[6]
  Population Apoptotic (%): 88%
  Population Fragmented Nuclei (%): 18%
  Population Healthy Nuclei (%): 70%
  Population Hoechst High Intensity Objects (%): 0%
  Population Membrane Permeable-Phenotype (%): 5%
  Population Mitochondria Different-Phenotype (%): 1%
  Population Mitotic Cells (%): 11%
  Population Normal (%): 99%
  Population Pyknosed Nuclei (%): 10%
  Population Tubulin-Different-Phenotype (%): 4%
  Total Cell Count: 156
[7]
  Population Apoptotic (%): 88%
  Population Fragmented Nuclei (%): 25%
  Population Healthy Nuclei (%): 66%
  Population Hoechst High Intensity Objects (%): 2%
  Population Membrane Permeable-Phenotype (%): 6%
  Population Mitochondria Different-Phenotype (%): 3%
  Population Mitotic Cells (%): 12%
  Population Normal (%): 97%
  Population Pyknosed Nuclei (%): 7%
  Population Tubulin-Different-Phenotype (%): 4%
  Total Cell Count: 342
[8]
  Population Apoptotic (%): 85%
  Population Fragmented Nuclei (%): 11%
  Population Healthy Nuclei (%): 80%
  Population Hoechst High Intensity Objects (%): 0%
  Population Mitochondria Different-Phenotype (%): 1%
  Population Mitotic Cells (%): 15%
  Population Normal (%): 99%
  Population Pyknosed Nuclei (%): 8%
  Population Tubulin-Different-Phenotype (%): 3%
  Total Cell Count: 236
[9]
  Population Apoptotic (%): 91%
  Population Fragmented Nuclei (%): 16%
  Population Healthy Nuclei (%): 74%
  Population Hoechst High Intensity Objects (%): 2%
  Population Membrane Permeable-Phenotype (%): 3%
  Population Mitochondria Different-Phenotype (%): 2%
  Population Mitotic Cells (%): 8%
  Population Normal (%): 97%
  Population Pyknosed Nuclei (%): 9%
  Population Tubulin-Different-Phenotype (%): 2%
  Total Cell Count: 395
[10]
  Population Apoptotic (%): 80%
  Population Fragmented Nuclei (%): 11%
  Population Healthy Nuclei (%): 77%
  Population Hoechst High Intensity Objects (%): 1%
  Population Membrane Permeable-Phenotype (%): 8%
  Population Mitochondria Different-Phenotype (%): 1%
  Population Mitotic Cells (%): 20%
  Population Normal (%): 98%
  Population Pyknosed Nuclei (%): 11%
  Population Tubulin-Different-Phenotype (%): 4%
  Total Cell Count: 217
[11]
  Population Apoptotic (%): 89%
  Population Fragmented Nuclei (%): 21%
  Population Healthy Nuclei (%): 69%
  Population Hoechst High Intensity Objects (%): 2%
  Population Membrane Permeable-Phenotype (%): 6%
  Population Mitochondria Different-Phenotype (%): 3%
  Population Mitotic Cells (%): 10%
  Population Normal (%): 97%
  Population Pyknosed Nuclei (%): 8%
  Population Tubulin-Different-Phenotype (%): 3%
  Total Cell Count: 446
[12]
  Population Apoptotic (%): 100%
  Population Fragmented Nuclei (%): 11%
  Population Healthy Nuclei (%): 82%
  Population Hoechst High Intensity Objects (%): 1%
  Population Membrane Permeable-Phenotype (%): 5%
  Population Mitochondria Different-Phenotype (%): 2%
  Population Mitotic Cells (%): 0%
  Population Normal (%): 98%
  Population Pyknosed Nuclei (%): 5%
  Total Cell Count: 354

## CSc1ccccc1N1CCN(CCCCCC(=O)NC2CCCc3ccccc32)CC1.Cl (stereo unspecified)
[1]
  Population Apoptotic (%): 62%
  Population Fragmented Nuclei (%): 22%
  Population Healthy Nuclei (%): 61%
  Population Hoechst High Intensity Objects (%): 9%
  Population Membrane Permeable-Phenotype (%): 73%
  Population Mitochondria Different-Phenotype (%): 71%
  Population Mitotic Cells (%): 37%
  Population Normal (%): 90%
  Population Pyknosed Nuclei (%): 15%
  Population Tubulin-Different-Phenotype (%): 88%
  Total Cell Count: 222
[2]
  Population Apoptotic (%): 36%
  Population Fragmented Nuclei (%): 24%
  Population Healthy Nuclei (%): 63%
  Population Hoechst High Intensity Objects (%): 3%
  Population Membrane Permeable-Phenotype (%): 51%
  Population Mitochondria Different-Phenotype (%): 85%
  Population Mitotic Cells (%): 63%
  Population Normal (%): 96%
  Population Pyknosed Nuclei (%): 11%
  Population Tubulin-Different-Phenotype (%): 72%
  Total Cell Count: 101
[3]
  Population Apoptotic (%): 70%
  Population Fragmented Nuclei (%): 41%
  Population Healthy Nuclei (%): 39%
  Population Hoechst High Intensity Objects (%): 8%
  Population Membrane Permeable-Phenotype (%): 67%
  Population Mitochondria Different-Phenotype (%): 90%
  Population Mitotic Cells (%): 29%
  Population Normal (%): 91%
  Population Pyknosed Nuclei (%): 18%
  Population Tubulin-Different-Phenotype (%): 96%
  Total Cell Count: 221
[4]
  Population Apoptotic (%): 84%
  Population Fragmented Nuclei (%): 23%
  Population Healthy Nuclei (%): 55%
  Population Hoechst High Intensity Objects (%): 4%
  Population Membrane Permeable-Phenotype (%): 60%
  Population Mitochondria Different-Phenotype (%): 92%
  Population Mitotic Cells (%): 16%
  Population Normal (%): 95%
  Population Pyknosed Nuclei (%): 21%
  Population Tubulin-Different-Phenotype (%): 98%
  Total Cell Count: 125
[5]
  Population Apoptotic (%): 54%
  Population Fragmented Nuclei (%): 22%
  Population Healthy Nuclei (%): 60%
  Population Hoechst High Intensity Objects (%): 6%
  Population Membrane Permeable-Phenotype (%): 63%
  Population Mitochondria Different-Phenotype (%): 63%
  Population Mitotic Cells (%): 45%
  Population Normal (%): 94%
  Population Pyknosed Nuclei (%): 17%
  Population Tubulin-Different-Phenotype (%): 75%
  Total Cell Count: 250
[6]
  Population Apoptotic (%): 58%
  Population Fragmented Nuclei (%): 25%
  Population Healthy Nuclei (%): 58%
  Population Hoechst High Intensity Objects (%): 2%
  Population Membrane Permeable-Phenotype (%): 46%
  Population Mitochondria Different-Phenotype (%): 74%
  Population Mitotic Cells (%): 41%
  Population Normal (%): 97%
  Population Pyknosed Nuclei (%): 15%
  Population Tubulin-Different-Phenotype (%): 63%
  Total Cell Count: 111
[7]
  Population Apoptotic (%): 89%
  Population Fragmented Nuclei (%): 44%
  Population Healthy Nuclei (%): 28%
  Population Hoechst High Intensity Objects (%): 6%
  Population Membrane Permeable-Phenotype (%): 79%
  Population Mitochondria Different-Phenotype (%): 81%
  Population Mitotic Cells (%): 10%
  Population Normal (%): 93%
  Population Pyknosed Nuclei (%): 26%
  Population Tubulin-Different-Phenotype (%): 91%
  Total Cell Count: 219
[8]
  Population Apoptotic (%): 94%
  Population Fragmented Nuclei (%): 19%
  Population Healthy Nuclei (%): 44%
  Population Hoechst High Intensity Objects (%): 10%
  Population Membrane Permeable-Phenotype (%): 90%
  Population Mitochondria Different-Phenotype (%): 56%
  Population Mitotic Cells (%): 5%
  Population Normal (%): 89%
  Population Pyknosed Nuclei (%): 37%
  Population Tubulin-Different-Phenotype (%): 97%
  Total Cell Count: 112
[9]
  Population Apoptotic (%): 64%
  Population Fragmented Nuclei (%): 25%
  Population Healthy Nuclei (%): 53%
  Population Hoechst High Intensity Objects (%): 8%
  Population Membrane Permeable-Phenotype (%): 42%
  Population Mitochondria Different-Phenotype (%): 56%
  Population Mitotic Cells (%): 35%
  Population Normal (%): 91%
  Population Pyknosed Nuclei (%): 21%
  Population Tubulin-Different-Phenotype (%): 50%
  Total Cell Count: 272
[10]
  Population Apoptotic (%): 95%
  Population Fragmented Nuclei (%): 28%
  Population Healthy Nuclei (%): 52%
  Population Hoechst High Intensity Objects (%): 5%
  Population Membrane Permeable-Phenotype (%): 41%
  Population Mitochondria Different-Phenotype (%): 63%
  Population Mitotic Cells (%): 4%
  Population Normal (%): 94%
  Population Pyknosed Nuclei (%): 18%
  Population Tubulin-Different-Phenotype (%): 44%
  Total Cell Count: 137
[11]
  Population Apoptotic (%): 98%
  Population Fragmented Nuclei (%): 43%
  Population Healthy Nuclei (%): 18%
  Population Hoechst High Intensity Objects (%): 15%
  Population Membrane Permeable-Phenotype (%): 77%
  Population Mitochondria Different-Phenotype (%): 33%
  Population Mitotic Cells (%): 1%
  Population Normal (%): 84%
  Population Pyknosed Nuclei (%): 38%
  Population Tubulin-Different-Phenotype (%): 75%
  Total Cell Count: 232
[12]
  Population Apoptotic (%): 100%
  Population Fragmented Nuclei (%): 25%
  Population Healthy Nuclei (%): 20%
  Population Hoechst High Intensity Objects (%): 11%
  Population Membrane Permeable-Phenotype (%): 85%
  Population Mitochondria Different-Phenotype (%): 45%
  Population Mitotic Cells (%): 0%
  Population Normal (%): 88%
  Population Pyknosed Nuclei (%): 54%
  Population Tubulin-Different-Phenotype (%): 95%
  Total Cell Count: 109
